The values that follow come from ChEMBL document CHEMBL1136859, “Synthesis and antimicrobial evaluation of some new substituted purine derivatives” (2009).

The structures appear in SMILES notation. Values after ≈ are worked out from the molar mass of the structure shown.

The first test deals with Escherichia coli. The test can be described thus: Antibacterial activity against Escherichia coli 25922 after 18 to 24 hrs by tube dilution method. The note with it: ATCC25922. Format: functional. An outline of the steps: (§1)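 Tube dilution broth MIC in Mueller–Hinton broth. Strains were maintained on Mueller–Hinton agar for 24 h at 37 °C. Colonies were suspended in sterile water, adjusted to 0.5 McFarland, and added to give about 10⁵ CFU/mL final. Compounds were dissolved in 12.5% DMSO and serially diluted two-fold. Tubes were incubated 18–24 h at 37 °C. MIC was taken as the last tube with no growth.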
The compound `CC1(C)S[C@@H]2[C@H](NC(=O)[C@H](N)c3ccccc3)C(=O)N2[C@H]1C(=O)OCOC(=O)[C@@H]1N2C(=O)C[C@H]2S(=O)(=O)C1(C)C` [SULTAMICILLIN] yielded an MIC of 25 µg/mL (≈ 42 µM).
As for `CCN(CC)CCNc1ncnc2c1ncn2Cc1ccc(F)cc1`, the MIC was determined as 50 µg/mL (≈ 146 µM).
Same read-out and setting: in the case of `Nc1ncnc2c1ncn2C1CCCC1` it was 50 µg/mL (≈ 246 µM).
The compound `CCN(CC)CCNc1ncnc2c1ncn2C1CCCC1` came in with an MIC of 50 µg/mL (≈ 165 µM).
Take `CC1(C)S[C@@H]2[C@H](NC(=O)[C@H](N)c3ccccc3)C(=O)N2[C@H]1C(=O)O` [AMPICILLIN]: the MIC is 50 µg/mL (≈ 143 µM).
In turn, `CC1CCN(c2ncnc3c2ncn3C2CCCC2)CC1` had an MIC of 50 µg/mL (≈ 175 µM).
The same measure, in the same setting: in the case of `CN1CCN(Nc2ncnc3[nH]cnc23)CC1` it was 25 µg/mL (≈ 107 µM); in that of `c1ccc(NCCNc2ncnc3[nH]cnc23)cc1`, 25 µg/mL (≈ 98.3 µM).
On the same count and under the same terms, the same measure for `CC(C)NCCNc1ncnc2c1ncn2C1CCCC1.Cl`: 50 µg/mL.
`CC1CCN(c2ncnc3[nH]cnc23)CC1` came in with an MIC of 50 µg/mL (≈ 230 µM).
`CC(C)NCCNc1ncnc2c1ncn2Cc1ccc(F)cc1` showed an MIC of 50 µg/mL (≈ 152 µM).
Compound `COc1ccc(CNc2ncnc3c2ncn3C2CCCC2)cc1` gave an MIC of 50 µg/mL (≈ 155 µM).
The compound `CCn1c(NC2CCCC2)nc2c(N)ncnc21` came in with an MIC of 50 µg/mL (≈ 203 µM).

The subject of the next test is Staphylococcus aureus. The test can be described thus: Antibacterial activity against methicillin-resistant Staphylococcus aureus […] after 18 to 24 hrs by tube dilution method. Format: functional.
Conditions: not given
In a few lines:
(§2)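 Two-fold broth tube dilution in Mueller–Hinton broth. Strains kept on Mueller–Hinton agar for 24 h at 37 °C. Colonies suspended in sterile water and adjusted to 0.5 McFarland, giving a final inoculum of about 10⁵ CFU/mL. Compounds dissolved in 12.5% DMSO at 200 µg/mL and serially diluted to 0.19 µg/mL. Incubated 18–24 h at 37 °C. MIC taken as the last tube with no growth.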
Turning to `CC1(C)S[C@@H]2[C@H](NC(=O)[C@H](N)c3ccccc3)C(=O)N2[C@H]1C(=O)OCOC(=O)[C@@H]1N2C(=O)C[C@H]2S(=O)(=O)C1(C)C` [SULTAMICILLIN], the MIC was found to be 25 µg/mL (≈ 42 µM).
In the case of `CCN(CC)CCNc1ncnc2c1ncn2Cc1ccc(F)cc1`, the MIC turned out to be 50 µg/mL (≈ 146 µM).
In the case of `Nc1ncnc2c1ncn2C1CCCC1`, the MIC came to 50 µg/mL (≈ 246 µM).
In turn, `CCN(CC)CCNc1ncnc2c1ncn2C1CCCC1` returned an MIC of 50 µg/mL (≈ 165 µM).
In the case of `CC1(C)S[C@@H]2[C@H](NC(=O)[C@H](N)c3ccccc3)C(=O)N2[C@H]1C(=O)O` [AMPICILLIN], the MIC is 50 µg/mL (≈ 143 µM).
Same read-out and setting: the same measure for `CC1CCN(c2ncnc3c2ncn3C2CCCC2)CC1`: 50 µg/mL (≈ 175 µM).
As to `CN1CCN(Nc2ncnc3[nH]cnc23)CC1`, the MIC came to 50 µg/mL (≈ 214 µM).
Compound `c1ccc(NCCNc2ncnc3[nH]cnc23)cc1` returned an MIC of 50 µg/mL (≈ 197 µM).
As for `CC(C)NCCNc1ncnc2c1ncn2C1CCCC1.Cl`, the MIC stood at 50 µg/mL.
On the same count and under the same terms, in the case of `CC1CCN(c2ncnc3[nH]cnc23)CC1` it was 50 µg/mL (≈ 230 µM).
`CC(C)NCCNc1ncnc2c1ncn2Cc1ccc(F)cc1` had an MIC of 50 µg/mL (≈ 152 µM).
As to `COc1ccc(CNc2ncnc3c2ncn3C2CCCC2)cc1`, the MIC worked out at 50 µg/mL (≈ 155 µM).
Take `CCn1c(NC2CCCC2)nc2c(N)ncnc21`: the MIC was 50 µg/mL (≈ 203 µM).

For the next test, the system named is Bacillus subtilis. The test can be described thus: Antibacterial activity against Bacillus subtilis 6633 after 18 to 24 hrs by tube dilution method. Format: functional.
Conditions: not given
An outline of the steps:
as §1
`CC1(C)S[C@@H]2[C@H](NC(=O)[C@H](N)c3ccccc3)C(=O)N2[C@H]1C(=O)OCOC(=O)[C@@H]1N2C(=O)C[C@H]2S(=O)(=O)C1(C)C` [SULTAMICILLIN] registered an MIC of 0.78 µg/mL (≈ 1.31 µM).
On the same count and under the same terms, the same measure for `CCN(CC)CCNc1ncnc2c1ncn2Cc1ccc(F)cc1`: 25 µg/mL (≈ 73 µM); for `Nc1ncnc2c1ncn2C1CCCC1`: 25 µg/mL (≈ 123 µM).
In the case of `CCN(CC)CCNc1ncnc2c1ncn2C1CCCC1`, the MIC came to 25 µg/mL (≈ 82.7 µM).
As to `CC1(C)S[C@@H]2[C@H](NC(=O)[C@H](N)c3ccccc3)C(=O)N2[C@H]1C(=O)O` [AMPICILLIN], the MIC is 50 µg/mL (≈ 143 µM).
On the same count and under the same terms, in the case of `CC1CCN(c2ncnc3c2ncn3C2CCCC2)CC1` it was 50 µg/mL (≈ 175 µM); in that of `CN1CCN(Nc2ncnc3[nH]cnc23)CC1`, 25 µg/mL (≈ 107 µM); in that of `c1ccc(NCCNc2ncnc3[nH]cnc23)cc1`, 50 µg/mL (≈ 197 µM).
`CC(C)NCCNc1ncnc2c1ncn2C1CCCC1.Cl`: the MIC was found to be 25 µg/mL.
On the same count and under the same terms, the same measure for `CC1CCN(c2ncnc3[nH]cnc23)CC1`: 25 µg/mL (≈ 115 µM); for `CC(C)NCCNc1ncnc2c1ncn2Cc1ccc(F)cc1`: 50 µg/mL (≈ 152 µM).
For `COc1ccc(CNc2ncnc3c2ncn3C2CCCC2)cc1`, the MIC is 50 µg/mL (≈ 155 µM).
Turning to `CCn1c(NC2CCCC2)nc2c(N)ncnc21`, the MIC was 25 µg/mL (≈ 101 µM).

The subject of the next test is Staphylococcus aureus. The test can be described thus: Antibacterial activity against methicillin-resistant Staphylococcus aureus isolate after 18 to 24 hrs by tube dilution method. Format: functional.
Conditions: not given
In a few lines:
as §2
The compound `CC1(C)S[C@@H]2[C@H](NC(=O)[C@H](N)c3ccccc3)C(=O)N2[C@H]1C(=O)OCOC(=O)[C@@H]1N2C(=O)C[C@H]2S(=O)(=O)C1(C)C` [SULTAMICILLIN] gave an MIC of 25 µg/mL (≈ 42 µM).
With `CCN(CC)CCNc1ncnc2c1ncn2Cc1ccc(F)cc1`, the MIC was 50 µg/mL (≈ 146 µM).
Still for that read-out and setting: in the case of `Nc1ncnc2c1ncn2C1CCCC1` it was 50 µg/mL (≈ 246 µM).
`CCN(CC)CCNc1ncnc2c1ncn2C1CCCC1` had an MIC of 50 µg/mL (≈ 165 µM).
In the case of `CC1(C)S[C@@H]2[C@H](NC(=O)[C@H](N)c3ccccc3)C(=O)N2[C@H]1C(=O)O` [AMPICILLIN], the MIC is 50 µg/mL (≈ 143 µM).
`CC1CCN(c2ncnc3c2ncn3C2CCCC2)CC1`: the MIC turned out to be 50 µg/mL (≈ 175 µM).
With `CN1CCN(Nc2ncnc3[nH]cnc23)CC1`, the MIC was determined as 50 µg/mL (≈ 214 µM).
On the same count and under the same terms, in the case of `c1ccc(NCCNc2ncnc3[nH]cnc23)cc1` it was 50 µg/mL (≈ 197 µM); in that of `CC(C)NCCNc1ncnc2c1ncn2C1CCCC1.Cl`, 50 µg/mL.
`CC1CCN(c2ncnc3[nH]cnc23)CC1` had an MIC of 50 µg/mL (≈ 230 µM).
The same measure, in the same setting: the same measure for `CC(C)NCCNc1ncnc2c1ncn2Cc1ccc(F)cc1`: 50 µg/mL (≈ 152 µM).
Compound `COc1ccc(CNc2ncnc3c2ncn3C2CCCC2)cc1` yielded an MIC of 25 µg/mL (≈ 77.3 µM).
The compound `CCn1c(NC2CCCC2)nc2c(N)ncnc21` showed an MIC of 50 µg/mL (≈ 203 µM).

The test system of a further test is Staphylococcus aureus. The test can be described thus: Antibacterial activity against Staphylococcus aureus ATCC 25923 after 18 to 24 hrs by tube dilution method. Format: functional.
Conditions: not given
In a few lines:
as §2
With `CC1(C)S[C@@H]2[C@H](NC(=O)[C@H](N)c3ccccc3)C(=O)N2[C@H]1C(=O)OCOC(=O)[C@@H]1N2C(=O)C[C@H]2S(=O)(=O)C1(C)C` [SULTAMICILLIN], the MIC turned out to be 1.56 µg/mL (≈ 2.62 µM).
Consider `CCN(CC)CCNc1ncnc2c1ncn2Cc1ccc(F)cc1`, for which the MIC was determined as 50 µg/mL (≈ 146 µM).
Turning to `Nc1ncnc2c1ncn2C1CCCC1`, the MIC was determined as 50 µg/mL (≈ 246 µM).
For the compound `CCN(CC)CCNc1ncnc2c1ncn2C1CCCC1`, the MIC amounted to 50 µg/mL (≈ 165 µM).
With `CC1(C)S[C@@H]2[C@H](NC(=O)[C@H](N)c3ccccc3)C(=O)N2[C@H]1C(=O)O` [AMPICILLIN], the MIC was 0.78 µg/mL (≈ 2.23 µM).
The compound `CC1CCN(c2ncnc3c2ncn3C2CCCC2)CC1` displayed an MIC of 50 µg/mL (≈ 175 µM).
`CN1CCN(Nc2ncnc3[nH]cnc23)CC1`: the MIC was 50 µg/mL (≈ 214 µM).
Regarding `c1ccc(NCCNc2ncnc3[nH]cnc23)cc1`, the MIC came to 50 µg/mL (≈ 197 µM).
In turn, `CC(C)NCCNc1ncnc2c1ncn2C1CCCC1.Cl` yielded an MIC of 25 µg/mL.
On the same count and under the same terms, the same measure for `CC1CCN(c2ncnc3[nH]cnc23)CC1`: 25 µg/mL (≈ 115 µM); for `CC(C)NCCNc1ncnc2c1ncn2Cc1ccc(F)cc1`: 50 µg/mL (≈ 152 µM); for `COc1ccc(CNc2ncnc3c2ncn3C2CCCC2)cc1`: 25 µg/mL (≈ 77.3 µM).
`CCn1c(NC2CCCC2)nc2c(N)ncnc21` returned an MIC of 50 µg/mL (≈ 203 µM).

The test system of the next test is Candida albicans. The test can be described thus: microbe, parasite or virus in culture.
Conditions: not given
Format: functional.
In turn, `CCN(CC)CCNc1ncnc2c1ncn2Cc1ccc(F)cc1` yielded an MIC of 25 µg/mL (≈ 73 µM).
Regarding `Nc1ncnc2c1ncn2C1CCCC1`, the MIC was 12.5 µg/mL (≈ 61.5 µM).
Regarding `CCN(CC)CCNc1ncnc2c1ncn2C1CCCC1`, the MIC was determined as 50 µg/mL (≈ 165 µM).
Same read-out and setting: the same measure for `CC1CCN(c2ncnc3c2ncn3C2CCCC2)CC1`: 12.5 µg/mL (≈ 43.8 µM); for `CN1CCN(Nc2ncnc3[nH]cnc23)CC1`: 12.5 µg/mL (≈ 53.6 µM); for `c1ccc(NCCNc2ncnc3[nH]cnc23)cc1`: 3.12 µg/mL (≈ 12.3 µM).
Turning to `CC(C)NCCNc1ncnc2c1ncn2C1CCCC1.Cl`, the MIC turned out to be 25 µg/mL.
`CC1CCN(c2ncnc3[nH]cnc23)CC1` registered an MIC of 25 µg/mL (≈ 115 µM).
Take `CC(C)NCCNc1ncnc2c1ncn2Cc1ccc(F)cc1`: the MIC was found to be 25 µg/mL (≈ 76.1 µM).
On the same count and under the same terms, the same measure for `COc1ccc(CNc2ncnc3c2ncn3C2CCCC2)cc1`: 12.5 µg/mL (≈ 38.7 µM); for `CCn1c(NC2CCCC2)nc2c(N)ncnc21`: 12.5 µg/mL (≈ 50.7 µM).
